Reference: ChEMBL document CHEMBL1914356, “Maslinic acid derivatives induce significant apoptosis in b16f10 murine melanoma cells” (2011)
The source made the active and inactive calls. The calls are words filed in the database; no cut-off is given here.

Key:
[1] = tested on: B16-F10; test: Induction of apoptosis in mouse B16F10 cells assessed as necrotic cells at 30 uM after 24 hrs using annexin V-FITC/propidium iodide staining by flow cytometry; format: functional
Method in brief: (§1)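 B16-F10 cells grown in DMEM with 4 mM L-glutamine, 1 mM pyruvate, 4.5 g/L glucose and 10% FBS. 300,000 cells/well were plated, then treated in DMSO after 24 h. Vehicle and medium-alone controls were included. Cells were detached with EDTA-trypsin, PBS-washed and set at 1 × 10^6 cells/mL in binding buffer. Annexin V-FITC/PI staining ran 15 min at room temperature in the dark, followed by flow cytometry within 1 h.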

[2] = tested on: B16-F10; test: Induction of apoptosis in mouse B16F10 cells assessed as total apoptosis at 20 uM after 48 hrs using annexin V-FITC/propidium iodide staining by flow cytometry; format: functional, cell-based
Method in brief: (§2)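 B16-F10 cells in DMEM/10% FBS were plated at 300,000 cells/well, then treated 24 h later, in duplicate, in DMSO at […] for 24 or 48 h. Vehicle and medium controls were included. Annexin V-FITC/PI staining ran 15 min at room temperature in the dark. Total apoptosis (early + late) was read by flow cytometry as mean ± SD from two independent experiments.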

[3] = tested on: B16-F10; test: Induction of apoptosis in mouse B16F10 cells assessed as early/late apoptotic cells at 30 uM after 24 hrs using annexin V-FITC/propidium iodide staining by flow cytometry; format: functional; method in brief: as §1
[4] = tested on: B16-F10; test: Induction of apoptosis in mouse B16F10 cells assessed as total apoptosis at 20 uM after 24 hrs using annexin V-FITC/propidium iodide staining by flow cytometry; format: functional; method in brief: as §2
[5] = tested on: B16-F10; test: Induction of apoptosis in mouse B16F10 cells at 30 uM after 24 hrs using annexin V-FITC/propidium iodide staining by flow cytometry; format: functional; method in brief: as §1
[6] = tested on: B16-F10; test: Induction of apoptosis in mouse B16F10 cells assessed as total apoptosis at 1 uM after 24 hrs using annexin V-FITC/propidium iodide staining by flow cytometry; format: functional
Method in brief: (§3)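 B16-F10 cells grown in DMEM with 4 mM L-glutamine, 1.5 g/L bicarbonate, 1 mM pyruvate, 4.5 g/L glucose, 10% FBS. Seeded at 300,000 cells/well in 6-well dishes, treated 24 h later with compound in DMSO. Vehicle and medium-only controls. Detached with EDTA-trypsin, PBS-washed, stained with annexin V-FITC and PI 15 min at room temperature in dark. Total apoptosis = early + late. Mean ± SD, two independent experiments.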

[7] = tested on: B16-F10; test: Induction of apoptosis in mouse B16F10 cells assessed as total apoptosis at 1 to 10 uM after 48 hrs using annexin V-FITC/propidium iodide staining by flow cytometry; format: functional, cell-based; method in brief: as §3
[8] = tested on: B16-F10; test: Induction of apoptosis in mouse B16F10 cells assessed as total apoptosis at 1 to 10 uM after 24 hrs using annexin V-FITC/propidium iodide staining by flow cytometry; format: functional, cell-based; method in brief: as §3

SMILES | Activity [1] [%] | also measured
COC(=O)[C@]12CCC(C)(C)C[C@H]1C1=CC[C@@H]3[C@@]4(C)C[C@@H](C=O)C(C)(C)[C@@H]4CC[C@@]3(C)[C@]1(C)CC2 | <10 | 
CC1(C)CC[C@]2(C(N)=O)CC[C@]3(C)C(=CC[C@@H]4[C@@]5(C)C[C@@H](O)[C@H](O)C(C)(C)[C@@H]5CC[C@]43C)[C@@H]2C1 | <10 | Activity [2]: Active; Activity [3]: 80%; Activity [4]: 70%
COC(=O)[C@]12CCC(C)(C)C[C@H]1C1=CC[C@@H]3[C@@]4(C)C[C@@H](OC(C)=O)C(=O)C(C)(C)[C@@H]4CC[C@@]3(C)[C@]1(C)CC2 | <10 | 
COC(=O)[C@]12CCC(C)(C)C[C@H]1C1=CC[C@@H]3[C@@]4(C)C[C@@H](O)C(=O)[C@](C)(CO)[C@@H]4CC[C@@]3(C)[C@]1(C)CC2 | <10 | Activity [5]: 30%
CC1(C)CC[C@]2(CO)CC[C@]3(C)C(=CC[C@@H]4[C@@]5(C)C[C@@H](O)[C@H](O)C(C)(C)[C@@H]5CC[C@]43C)[C@@H]2C1 | <10 | 
C=C1C2CC3[C@@]4(C)CC[C@H](OC(C)=O)C(C)(C)C4CC[C@@]3(C)C2=CC[C@@]2(C(=O)OC)CCC(C)(C)CC12 (stereo partly specified) | <10 | 
CC1(C)CC[C@]2(C#N)CC[C@]3(C)C(=CC[C@@H]4[C@@]5(C)C[C@@H](O)[C@H](O)C(C)(C)[C@@H]5CC[C@]43C)[C@@H]2C1 | <10 | Activity [6]: 78.75%; Activity [7]: inactive; Activity [2]: Active; Activity [8]: Active; Activity [3]: 80%; Activity [4]: 70%
CC(=O)O[C@H]1CC[C@]2(C)C3=CC(=O)[C@]45OC(=O)[C@@]6(CCC(C)(C)C[C@H]64)CC[C@@]5(C)[C@]3(C)CC[C@H]2C1(C)C | <10 | 
CC1(C)CC[C@]2(CO)CC[C@]3(C)[C@](O)([C@H](O)C=C4[C@@]5(C)CC[C@H](O)C(C)(C)[C@@H]5CC[C@]43C)[C@@H]2C1 | <10 | 
CC(=O)O[C@H]1CC[C@]2(C)[C@H]3C[C@H](O)[C@]45OC(=O)[C@@]6(CCC(C)(C)C[C@H]64)CC[C@@]5(C)[C@]3(C)CC[C@H]2C1(C)C | <10 | 
CC1(C)CC[C@]2(CN)CC[C@]3(C)C(=CC[C@@H]4[C@@]5(C)C[C@@H](O)[C@H](O)C(C)(C)[C@@H]5CC[C@]43C)[C@@H]2C1 | <10 | 
COC(=O)[C@]12CCC(C)(C)C[C@H]1C1=CC[C@@H]3[C@@]4(C)C=CC(=O)C(C)(C)[C@@H]4CC[C@@]3(C)[C@]1(C)CC2 | <10 | 
COC(=O)[C@]12CCC(C)(C)C[C@H]1[C@]1(/C=C\[C@@]34O[C@]3(C)CC[C@H]3C(C)(C)[C@@H](O)CC[C@@]34C)O[C@@]1(C)CC2 | <10 | Activity [5]: 30%
CC1(C)CC[C@]2(C(=O)OCc3ccccc3)CC[C@]3(C)C(=CC[C@@H]4[C@@]5(C)C=C(O)C(=O)C(C)(C)[C@@H]5CC[C@]43C)[C@@H]2C1 | <10 | Activity [2]: Active; Activity [3]: 80%
CC1(C)CC[C@]2(C(=O)O)CC[C@]3(C)C(=CC[C@@H]4[C@@]5(C)C[C@@H](O)[C@H](O)C(C)(C)[C@@H]5CC[C@]43C)[C@@H]2C1 [MASLINIC ACID] | <10 | 
CC1(C)CC[C@]2(C(=O)O)CC[C@]3(C)C(=CC[C@@H]4[C@@]5(C)CC[C@H](O)C(C)(C)[C@@H]5CC[C@]43C)[C@@H]2C1 [OLEANOLIC_ACID] | <10 | 
CC1(C)CC[C@]2(CO)CC[C@]3(C)C(=CC[C@@H]4[C@@]5(C)C[C@H](O)[C@H](O)C(C)(C)[C@@H]5CC[C@]43C)[C@@H]2C1 | <10 | 
CC1(C)CC[C@]2(C(=O)[O-])CC[C@]3(C)C(=CC[C@@H]4[C@@]5(C)C[C@@H](O)[C@H](O)C(C)(C)[C@@H]5CC[C@]43C)[C@@H]2C1.[Na+] [SODIUM MASLINATE] | <10 | Activity [6]: 56.67%; Activity [3]: 80%; Activity [4]: 70%
COC(=O)[C@]12CCC(C)(C)C[C@H]1[C@@](O)(/C=C\[C@@]13O[C@]1(C)CC[C@H]1C(C)(C)[C@@H](O)CC[C@@]13C)[C@](C)(O)CC2 | <10 | Activity [5]: 30%
CC1(C)CC[C@]2(C(=O)O)CC[C@]3(C)C(=CC[C@@H]4[C@@]5(C)C[C@@H](O)[C@H](O)C(C)(C)[C@@H]5CC[C@]43C)[C@@H]2C1 |  | Activity [2]: Active

SMILES | Activity [1] [%] | also measured
CC1(C)CC[C@]2(C(=O)OCc3ccccc3)CC[C@]3(C)C(=CC[C@@H]4[C@@]5(C)C[C@H](O)[C@H](O)C(C)(C)[C@@H]5CC[C@]43C)[C@@H]2C1 [BENZYL AUGUSTATE] | <10 | Activity [2]: Active; Activity [3]: 80%
CC(=O)O[C@H]1CC[C@]2(C)[C@H]3C=C[C@]45OC(=O)[C@@]6(CCC(C)(C)C[C@H]64)CC[C@@]5(C)[C@]3(C)CC[C@H]2C1(C)C | <10 | 
Cc1ccc(S(=O)(=O)OC[C@]23CCC(C)(C)C[C@H]2C2=CC[C@@H]4[C@@]5(C)C[C@H]6OC(C)(C)O[C@@H]6C(C)(C)[C@@H]5CC[C@@]4(C)[C@]2(C)CC3)cc1 | <10 | 
COC(=O)[C@]12CCC(C)(C)C[C@H]1[C@@](O)(/C=C\[C@@]13O[C@]1(C)CC[C@H]1C(C)(C)CCC[C@@]13C)[C@](C)(O)CC2 | <10 | 
COC(=O)C12CCC(C)=C(/C=C\C3=C(C)CC[C@H]4C(C)(C)[C@@H](O)CC[C@]34C)[C@@H]1CC(C)(C)CC2 (single isomer, unassigned) | <10 | 
CC1(C)CC[C@]2(CN=[N+]=[N-])CC[C@]3(C)C(=CC[C@@H]4[C@@]5(C)C[C@@H](O)[C@H](O)C(C)(C)[C@@H]5CC[C@]43C)[C@@H]2C1 | <10 | 
COC(=O)[C@]12CCC(C)(C)C[C@H]1C1=CC[C@@H]3[C@@]4(C)C[C@H](OC(C)=O)[C@@H](O)C(C)(C)[C@@H]4CC[C@@]3(C)[C@]1(C)CC2 | <10 | 
C=C1C[C@]2(C)[C@H]3CC=C4[C@@H]5CC(C)(C)CC[C@]5(C(=O)OC)CC[C@@]4(C)[C@]3(C)CC[C@H]2C(C)(C)[C@H]1OC(C)=O | <10 | 
C=C1CC[C@H]2C(C)(C)[C@@H](OC(C)=O)CC[C@]2(C)/C1=C/CC1=C(C)CCC2(C(=O)OC)CCC(C)(C)C[C@@H]12 (single isomer, unassigned) | <10 | 
CC1(C)CC[C@]2(C(=O)O)CC[C@]3(C)C(=CC[C@@H]4[C@@]5(C)C[C@H](O)[C@H](O)C(C)(C)[C@@H]5CC[C@]43C)[C@@H]2C1 [AUGUSTIC ACID] | <10 | 
CC1(C)CC[C@]2(C(=O)O)CC[C@]3(C)C(=CC[C@@H]4[C@@]5(C)CC(=O)[C@H](O)C(C)(C)[C@@H]5CC[C@]43C)[C@@H]2C1 | <10 | Activity [2]: Active; Activity [3]: 80%
CC(=O)O[C@@H]1C[C@]2(C)[C@H]3CC=C4[C@@H]5CC(C)(C)CC[C@]5(C(=O)O)CC[C@@]4(C)[C@]3(C)CC[C@H]2C(C)(C)[C@H]1OC(C)=O | <10 | 
CC1(C)CC[C@]2(CO)CC[C@]3(C)C(=CC[C@@H]4[C@@]5(C)C[C@H]6OC(C)(C)O[C@@H]6C(C)(C)[C@@H]5CC[C@]43C)[C@@H]2C1 | <10 | 
CC1(C)CC[C@]2(C(=O)O)CC[C@]3(C)C(=CC[C@@H]4[C@@]5(C)C=C(O)C(=O)C(C)(C)[C@@H]5CC[C@]43C)[C@@H]2C1 | <10 | Activity [2]: Active; Activity [3]: 80%
CC(=O)O[C@@H]1C[C@]2(C)[C@H]3CC=C4[C@@H]5CC(C)(C)CC[C@]5(C(N)=O)CC[C@@]4(C)[C@]3(C)CC[C@H]2C(C)(C)[C@H]1OC(C)=O | <10 | 
CC1(C)CC[C@]2(C(=O)OCc3ccccc3)CC[C@]3(C)C(=CC[C@@H]4[C@@]5(C)CC(=O)[C@H](O)C(C)(C)[C@@H]5CC[C@]43C)[C@@H]2C1 | <10 | Activity [2]: Active; Activity [3]: 80%; Activity [4]: > 70%
C=C1CC[C@H]2C(C)(C)CCC[C@]2(C)/C1=C/CC1=C(C)CCC2(C(=O)OC)CCC(C)(C)C[C@@H]12 (single isomer, unassigned) | <10 | 
CC(=O)O[C@H]1CC[C@]2(C)[C@H]3C[C@H](OC(C)=O)[C@]45OC(=O)[C@@]6(CCC(C)(C)C[C@H]64)CC[C@@]5(C)[C@]3(C)CC[C@H]2C1(C)C | <10 | Activity [5]: 30%
COC(=O)C12CCC(C)=C(/C=C\C3=C(C)CC[C@H]4C(C)(C)[C@@H](OC(C)=O)CC[C@]34C)[C@@H]1CC(C)(C)CC2 (single isomer, unassigned) | <10 | 
